We go through 3 molecules from ChEMBL document CHEMBL1833929, “Design, synthesis and anticancer activity of novel dihydrobenzofuro[4,5-b][1,8]naphthyridin-6-one derivatives” (Bioorg Med Chem Lett, 2011).

One may read the IC50 as the concentration needed to halve the response being measured. The low end stands for greater potency in that assay, the high end for weaker potency in that assay.

Where only a bound is given, the exact number is not on record here.

Assay [1] can be described thus: Cell cycle arrest in human MCF7/ADR cells assessed as accumulation at G1 phase at 0.05 uM after 48 hrs using propidium iodide staining by flow cytometry (reference value: 62.15 +/- 3.14 %). Type of assay: functional, cell-based. As to conditions: NCI/ADR-RES. A digest of the protocol:
(§1)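 MCF-7/ADR cells exposed to test agent for 48 h, collected, washed and suspended in cold PBS. Fixed in chilled 75% methanol, then stained with PI solution (100 µg/mL RNase, 10 µg/mL PI in PBS). Phase distribution (G1, S, G2/M) determined by flow cytometry. Mean ± SEM of three independent experiments; one-way ANOVA with Newman–Keuls post hoc test, p<0.05.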
Background: A flow cytometer gives signals particle by particle.

Assay [2] in a line: Cell cycle arrest in human MCF7/ADR cells assessed as accumulation at S phase at 0.1 uM after 48 hrs using propidium iodide staining by flow cytometry (reference value: 15.34 +/- 0.98 %). Format: functional, cell-based. Particulars: NCI/ADR-RES. In short, it runs like this:
as §1

The subject of assay [3] is DU-145. In words: Cytotoxicity against human DU145 cells after 24 hrs by MTT assay. Format: functional, cell-based. As to conditions: DU-145, 24 h. In short, it runs like this:
(§2)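 Cells kept in RPMI-1640 with 10% heat-inactivated FBS, 1.25 mM HEPES and 1% penicillin/streptomycin. Seeded at 2×10^3 cells/well and grown 48 h, then treated with a range of concentrations for 24 or 48 h. MTT (5 mg/mL) added for 4 h at 37 °C, formazan dissolved in DMSO, absorbance read at 540 nm. Triplicate. IC50 from log concentration vs % viability loss; doxorubicin reference.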
In general terms: Tetrazolium dyes change colour on reduction, which living cells bring about.

Assay [4] can be described thus: Cytotoxicity against human MCF7/ADR cells after 48 hrs by MTT assay. Format: functional, cell-based. Particulars: NCI/ADR-RES. In short, it runs like this:
as §2

A short description of assay [5]: Cell cycle arrest in human MCF7/ADR cells assessed as accumulation at G2/M phase at 0.2 uM after 48 hrs using propidium iodide staining by flow cytometry (reference value: 22.51 +/- 1.5 %). Type of assay: functional, cell-based. Particulars: NCI/ADR-RES. In short, it runs like this:
as §1

Assay [6] in a line: Cell cycle arrest in human MCF7/ADR cells assessed as accumulation at G2/M phase at 0.1 uM after 48 hrs using propidium iodide staining by flow cytometry (reference value: 22.51 +/- 1.5 %). Type of assay: functional, cell-based. Particulars: NCI/ADR-RES. In short, it runs like this: as §1
The subject of assay [7] is MCF7. Kind of assay: Cytotoxicity against estrogen receptor-positive human MCF7 cells after 48 hrs by MTT assay. Format: functional, cell-based. As to conditions: MCF7, 48 h. A digest of the protocol:
as §2

Assay [8] in a line: Cell cycle arrest in human MCF7/ADR cells assessed as accumulation at S phase at 0.05 uM after 48 hrs using propidium iodide staining by flow cytometry (reference value: 15.34 +/- 0.98 %). Type of assay: functional, cell-based. Particulars: NCI/ADR-RES. A digest of the protocol: as §1
The test system of assay [9] is LNCaP. In words: Cytotoxicity against androgen receptor-positive human LNCAP cells after 48 hrs by MTT assay. Type of assay: functional, cell-based. In short, it runs like this: as §2
For assay [10], the system named is MCF7. Kind of assay: Cytotoxicity against estrogen receptor-positive human MCF7 cells after 24 hrs by MTT assay. Particulars: MCF7, 24 h. Type of assay: functional, cell-based. In short, it runs like this:
as §2

Assay [11] is described as follows: Cell cycle arrest in human MCF7/ADR cells assessed as accumulation at G1 phase at 0.2 uM after 48 hrs using propidium iodide staining by flow cytometry (reference value: 62.15 +/- 3.14 %). Format: functional, cell-based. As to conditions: NCI/ADR-RES. A digest of the protocol:
as §1

Assay [12] has as its system DU-145. Kind of assay: Cytotoxicity against human DU145 cells after 48 hrs by MTT assay. Format: functional, cell-based. As to conditions: DU-145, 48 h. In short, it runs like this:
as §2

A short description of assay [13]: Cell cycle arrest in human MCF7/ADR cells assessed as accumulation at G2/M phase at 0.05 uM after 48 hrs using propidium iodide staining by flow cytometry (reference value: 22.51 +/- 1.5 %). Format: functional, cell-based. As to conditions: NCI/ADR-RES. In short, it runs like this: as §1
Assay [14] has as its system PC-3. In words: Cytotoxicity against androgen receptor-negative human PC3 cells after 24 hrs by MTT assay. Format: functional, cell-based. As to conditions: PC-3, 24 h. A digest of the protocol: as §2
The nature of assay [15]: Cell cycle arrest in human MCF7/ADR cells assessed as accumulation at G1 phase at 0.1 uM after 48 hrs using propidium iodide staining by flow cytometry (reference value: 62.15 +/- 3.14 %). Format: functional, cell-based. As to conditions: NCI/ADR-RES. A digest of the protocol:
as §1

For assay [16], the system named is LNCaP. In words: Cytotoxicity against androgen receptor-positive human LNCAP cells after 24 hrs by MTT assay. Format: functional, cell-based. In short, it runs like this: as §2
Assay [17] concerns PC-3. Kind of assay: Cytotoxicity against androgen receptor-negative human PC3 cells after 48 hrs by MTT assay. As to conditions: PC-3, 48 h. Type of assay: functional, cell-based. A digest of the protocol:
as §2

The nature of assay [18]: Cytotoxicity against human MCF7/ADR cells after 24 hrs by MTT assay. Particulars: NCI/ADR-RES. Type of assay: functional, cell-based. In short, it runs like this: as §2
The nature of assay [19]: Cell cycle arrest in human MCF7/ADR cells assessed as accumulation at S phase at 0.2 uM after 48 hrs using propidium iodide staining by flow cytometry (reference value: 15.34 +/- 0.98 %). As to conditions: NCI/ADR-RES. Format: functional, cell-based. In short, it runs like this:
as §1

In assay [20] the test system is LNCaP. Kind of assay: Ratio of IC50 for androgen receptor-negative human PC3 cells to IC50 for androgen receptor-positive human LNCAP cells. Type of assay: functional.
For assay [21], the system named is DU-145. Kind of assay: Ratio of IC50 for androgen receptor-negative human PC3 cells to IC50 for human DU145 cells. Type of assay: functional.
The test system of assay [22] is MCF7. Kind of assay: Ratio of IC50 for androgen receptor-negative human PC3 cells to IC50 for estrogen receptor-positive human MCF7 cells. Type of assay: functional.
Assay [23] deals with MCF7. Kind of assay: Ratio of doxorubicin IC50 to compound IC50 for estrogen receptor-positive human MCF7 cells after 48 hrs by MTT assay. Format: functional.
In a further assay the test system is NCI/ADR-RES. Kind of assay: Ratio of IC50 for androgen receptor-negative human PC3 cells to IC50 for human MCF7/ADR cells. Format: functional.
Assay [24] can be described thus: Cell cycle arrest in human MCF7/ADR cells assessed as accumulation at G2/M phase at 5 uM after 48 hrs using propidium iodide staining by flow cytometry (reference value: 22.51 +/- 1.5 %). Type of assay: functional, cell-based. As to conditions: NCI/ADR-RES. A digest of the protocol: as §1
Assay [25] is described as follows: Cell cycle arrest in human MCF7/ADR cells assessed as accumulation at G1 phase at 5 uM after 48 hrs using propidium iodide staining by flow cytometry (reference value: 62.15 +/- 3.14 %). Format: functional, cell-based. Particulars: NCI/ADR-RES. A digest of the protocol:
as §1

Assay [26] is described as follows: Cell cycle arrest in human MCF7/ADR cells assessed as accumulation at S phase at 5 uM after 48 hrs using propidium iodide staining by flow cytometry (reference value: 15.34 +/- 0.98 %). As to conditions: NCI/ADR-RES. Type of assay: functional, cell-based. A digest of the protocol:
as §1

`COc1cc2c(c3c1c(=O)c1cccnc1n3C)C[C@H]([C@@]1(C)CO1)O2` (racemic): the Activity in assay [1] turned out to be 63.5%; in assay [2], 8.97%; in assay [5] it was 41.1%; in assay [6], 33.7%; in assay [8], 12.4%; in [11] it was 51.2%. For the same molecule, the Activity in assay [13] was determined as 24.1%; in assay [15] it was 57.4%; in [19], 7.68%. The IC50 in the assay with DU-145 [3] is 550 nM; in [4], 150 nM; with MCF7 [7], 260 nM; in the assay with LNCaP [9], 140 nM; with MCF7 [10], 660 nM; with DU-145 [12], 150 nM. Moreover, the IC50 with PC-3 [14] stood at 560 nM; with LNCaP [16], 480 nM; with PC-3 [17] it was 300 nM; in assay [18], 490 nM.
As for `COc1cc2c(c3c1c(=O)c1cccnc1n3C)C[C@H]([C@]1(C)CO1)O2` (racemic), the Activity is 68.4% in assay [1]; 13.6% in assay [2]; 28.3% in assay [5]; 21.8% in assay [6]; 11.2% in assay [8]; 55.2% in assay [11]. The results for the Activity in [13], in assay [15] and in [19] were 20.5%, 64.6% and 16.6%, respectively. Also, the “Ratio IC50” value in the assay on LNCaP [20] stood at 2; with DU-145 [21], 2; with MCF7 [22], 2; in the assay with MCF7 [23], 1.5; in the assay on NCI/ADR-RES, 2. Also, the IC50 with DU-145 [3] is 2360 nM; in assay [4], 920 nM; in the assay with MCF7 [7], 1020 nM; in the assay with LNCaP [9] it was 860 nM; in the assay on MCF7 [10], 1840 nM; in the assay on DU-145 [12], 840 nM. Besides, the IC50 with PC-3 [14] was found to be 4670 nM; in the assay with LNCaP [16], 2480 nM; in the assay with PC-3 [17] it was 2150 nM; in assay [18], 2210 nM.
Consider `COc1cccc2c1C(=O)c1c(O)c3c(c(O)c1C2=O)C[C@@](O)(C(=O)CO)C[C@@H]3O[C@H]1C[C@H](N)[C@H](O)[C@H](C)O1` [DOXORUBICIN], for which the Activity in [24] stood at 24.6%; in assay [25], 53.3%; in [26], 21.9%. Further, the IC50 with DU-145 [3] worked out at 6240 nM; in [4], 13600 nM; in the assay on LNCaP [9], 1660 nM; with DU-145 [12], 580 nM; in the assay with PC-3 [14], 4100 nM; in the assay with LNCaP [16], 7420 nM. For the same molecule, the IC50 with PC-3 [17] was 1220 nM; in [18], above 20000 nM.
